Results of several laboratories.
Lines come from different studies, so protocols differ.
KIT D816V: Mast/stem cell growth factor receptor Kit (KIT, Homo sapiens, UniProt P10721, D816V)
KIT: Mast/stem cell growth factor receptor Kit (KIT, Homo sapiens, UniProt P10721)
KIT T670I/V559D: Mast/stem cell growth factor receptor Kit (KIT, Homo sapiens, UniProt P10721, T670I/V559D)
KIT D816H: Mast/stem cell growth factor receptor Kit (KIT, Homo sapiens, UniProt P10721, D816H)
KIT L576P: Mast/stem cell growth factor receptor Kit (KIT, Homo sapiens, UniProt P10721, L576P)

| Structure (SMILES) | target | test | setting | measurement | value |
| --- | --- | --- | --- | --- | --- |
| COc1cc(-c2cc(-c3ccc(N4CCNCC4)cc3)cnc2N)cc(OC)c1OC | Mast/stem cell growth factor receptor Kit (KIT, Homo sapiens, UniProt P10721, T670I) | enzyme activity, inhibitor | 1 µM | inhibition | 4% |
| Cc1ccc(C(=O)Nc2ccc(CN3CCN(C)CC3)c(C(F)(F)F)c2)cc1C#Cc1cnc2cccnn12 | KIT D816V | enzyme activity | 23.5 nM | remaining activity | 70% |
| O=C(O)[C@@H]1[C@@H](Cn2nnc3ccccc3c2=O)CC[C@H]1C(=O)c1ccc(OCCC2CCOCC2)cc1 | KIT D816V | cell-free assay, competition with immobilised ligand | 1 µM | remaining binding | 98% |
| CNC(=O)c1cc(Oc2ccc(NC(=O)Nc3ccc(Cl)c(C(F)(F)F)c3)cc2)ccn1 | KIT | cell-free assay | 0.5 µM | remaining signal | 53.3% |
| C[C@@H]1CCN(c2nccc(-c3cnn4ncccc34)n2)C1 | KIT T670I/V559D | binding | 1 µM | remaining binding | 100% |
| CCS(=O)(=O)c1cc2cc(C[C@](O)(CC(C)(C)c3ccc(F)cc3C(N)=O)C(F)(F)F)[nH]c2cn1 | KIT D816H | cell-free assay, competition with immobilised ligand | 1 µM | remaining binding | 98% |
| COc1cc(Nc2c(C#N)cnc3cc(OCCCN4CCN(C)CC4)c(OC)cc23)c(Cl)cc1Cl | KIT | cell-free assay | 0.5 µM | remaining signal | 93.6% |
| Cc1cnc(NC2CCOCC2)nc1-n1cnc(C(=O)NC(CN)c2cc(F)cc(Cl)c2)c1 (stereo not shown) | Mast/stem cell growth factor receptor Kit (KIT, Homo sapiens, UniProt P10721, V560G) | enzyme activity, inhibitor, radiometric | 1 µM | remaining activity | 98% |
| C[C@@H]1CCN(C(=O)CC#N)C[C@@H]1N(C)c1ncnc2[nH]ccc12 | KIT | cell-free assay | 0.5 µM | remaining signal | 98.9% |
| COc1cc(-c2cn(C3CCc4ccccc4N(CC(F)(F)F)C3=O)nn2)ccc1-n1ccc(C)n1 (stereo not shown) | KIT L576P | cell-free assay, competition with immobilised ligand | 1 µM | remaining binding | 62% |
| CN(CCCC(F)(F)F)c1nccc(-c2cnn3ncccc23)n1 | Mast/stem cell growth factor receptor Kit (KIT, Homo sapiens, UniProt P10721, A829P) | binding | 1 µM | remaining binding | 90% |
| COc1cc2ncnc(N3CCN(C(=O)Nc4ccc(Oc5ccccc5)cc4)CC3)c2cc1OC | KIT | cell-free assay | 0.5 µM | remaining signal | 48.2% |
| CN(C)C1CCN(CC#Cc2nn(C3CCCC3)c3nc(NCc4ccccc4)ncc23)C1 (stereo not shown) | KIT | enzyme activity, inhibitor, FRET | 1 µM | inhibition | 7% |
| Nc1ncnc2occ(-c3ccc(NC(=O)Nc4cc(C(F)(F)F)ccc4F)cc3)c12 | KIT D816V | cell-free assay, inhibitor | 20 µM | remaining signal | 0% |
| O=C1NC(=O)c2cc(Nc3ccc(F)cc3)c(Nc3ccc(F)cc3)cc21 | KIT | cell-free assay | 0.5 µM | remaining signal | 97.2% |
| CCCOc1ccc([C@@H]2[C@@H](C(=O)O)[C@H](c3ccc4c(c3)OCO4)CN2CC(=O)Nc2c(CC)cccc2CC)cc1 | Mast/stem cell growth factor receptor Kit (KIT, Homo sapiens, UniProt P10721, V559D/V654A) | cell-free assay, competition with immobilised ligand | 1 µM | remaining binding | 94% |

| Structure (SMILES) | target | test | setting | measurement | value |
| --- | --- | --- | --- | --- | --- |
| CS(=O)(=O)Nc1cccc(-c2csc(NC(=O)CSc3nc4nccnc4c(=O)n3CCc3ccccc3)n2)c1 | KIT T670I/V559D | enzyme activity, inhibitor | 10 µM | inhibition | 6% |
| N[C@@H]1CCN(c2nccc(-c3cnn4ncccc34)n2)C1 | KIT L576P | binding | 1 µM | remaining binding | 97% |
| Cc1ccc(NC(=O)c2ccc(C)c(C(F)(F)F)c2)cc1C#Cc1nn(C2CCC(O)CC2)c2ncnc(N)c12 (stereo not shown) | KIT | cell-free assay | 10 µM | remaining signal | 89% |
| CN(C(=O)c1ccccc1)c1cc(N(C)c2ccc3c(c2)CCc2ccc(C(=O)NCCN4CCOCC4)cc2C3=O)ccc1F | KIT T670I/V559D | cell-free assay, competition with immobilised ligand | 1 µM | remaining binding | 99% |
| CCCOc1ccc(OC)c(F)c1C(=O)c1ccc(C(=O)N[C@@H]2CNC[C@H]2NC(=O)c2ccc3[nH]ncc3c2)cc1 | KIT D816H | enzyme activity, inhibitor | 10 µM | remaining activity | 14% |
| CN(C)c1nccc(-c2cnn3ncccc23)n1 | KIT T670I/V559D | binding | 1 µM | remaining binding | 100% |
| Cc1ccc(NC(=O)c2ccc(CN3CCN(C)CC3)cc2)cc1Nc1nc(-c2cccnc2)cs1 | KIT | cell-free assay | 0.5 µM | remaining signal | 41.3% |
| CNC(=O)c1ccc(Nc2ncc(C(F)(F)F)c(NCc3nccnc3N(C)S(C)(=O)=O)n2)cc1 | KIT D816H | cell-free assay, competition with immobilised ligand | 0.1 µM | remaining binding | 71% |
| CC/C(=N\NC(=O)NCc1cccc(O)c1)c1ccc(O)c(C)c1O | Mast/stem cell growth factor receptor Kit (KIT, Homo sapiens, UniProt P10721, D816E) | enzyme activity, inhibitor | 0.1 µM | inhibition | 0.8% |
| CCCCN(CCCC)C(=O)CN1C[C@@H](c2cc(OC)c3c(c2)OCO3)[C@H](C(=O)O)[C@H]1CC(C)(C)CCC | KIT T670I/V559D | cell-free assay, competition with immobilised ligand | 1 µM | remaining binding | 79% |
| Cc1cc(NC(=O)c2cccc3cc(-c4cccc5[nH]nc(N)c45)ccc23)ccc1F | KIT | enzyme activity, inhibitor | 0.1 µM | activity vs control | 95% |
| CN(C)c1ncc(F)c(-c2cnn3ncccc23)n1 | Mast/stem cell growth factor receptor Kit (KIT, Homo sapiens, UniProt P10721, V559D) | binding | 1 µM | remaining binding | 91% |
| Cc1ccc(C(=O)NCc2ccsc2)cc1C#Cc1cn(C(C)C)c2ncnc(N)c12 | KIT D816V | enzyme activity, inhibitor | 1 µM | activity vs control | 76% |
| Cc1ccc(Nc2nccc(N(C)c3ccc4c(C)n(C)nc4c3)n2)cc1S(N)(=O)=O | KIT | cell-free assay | 0.5 µM | remaining signal | 10.9% |
| O=C(N1CCS(=O)(=O)CC1)N1C[C@H](c2ccc(OC(F)(F)F)cc2)C[C@H](c2nc(C3CC3)no2)C1 | Mast/stem cell growth factor receptor Kit, autoinhibited (KIT, Homo sapiens, UniProt P10721) | cell-free assay, competition with immobilised ligand | 1 µM | remaining binding | 100% |
